Source: PubChem (Broad Institute)
PGC1a acetyl inh = lowers PGC1a acetylation signal in U2OS cells; AlphaScreen anti-acetyl-lysine; with virally co-expressed GCN5 acetyltransferase; inhibition, % at 15.6 µM; 350,000 compounds, 0.17% hits; AID 651687;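 active means every replicate shows inhibition of at least 40%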;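 further: 0% = neutral control wells and 100% = positive control wells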
ERAP1 inh = ERAP1 (human) enzyme inhibition; recombinant ERAP1, Leu-AMC fluorescence, 60 min; inhibition, % at 10.7 µM; 340,000 compounds, 0.15% hits; AID 652197;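 active means mean replicate inhibition of at least 30%, or all replicates individually reaching that 30% level; inactive means mean below 30% and not every replicate reaching it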;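 further: 0% = neutral control wells and 100% = L-leucinethiol positive control wells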
Target sequence (Q9NZ08 whole entry, looked up): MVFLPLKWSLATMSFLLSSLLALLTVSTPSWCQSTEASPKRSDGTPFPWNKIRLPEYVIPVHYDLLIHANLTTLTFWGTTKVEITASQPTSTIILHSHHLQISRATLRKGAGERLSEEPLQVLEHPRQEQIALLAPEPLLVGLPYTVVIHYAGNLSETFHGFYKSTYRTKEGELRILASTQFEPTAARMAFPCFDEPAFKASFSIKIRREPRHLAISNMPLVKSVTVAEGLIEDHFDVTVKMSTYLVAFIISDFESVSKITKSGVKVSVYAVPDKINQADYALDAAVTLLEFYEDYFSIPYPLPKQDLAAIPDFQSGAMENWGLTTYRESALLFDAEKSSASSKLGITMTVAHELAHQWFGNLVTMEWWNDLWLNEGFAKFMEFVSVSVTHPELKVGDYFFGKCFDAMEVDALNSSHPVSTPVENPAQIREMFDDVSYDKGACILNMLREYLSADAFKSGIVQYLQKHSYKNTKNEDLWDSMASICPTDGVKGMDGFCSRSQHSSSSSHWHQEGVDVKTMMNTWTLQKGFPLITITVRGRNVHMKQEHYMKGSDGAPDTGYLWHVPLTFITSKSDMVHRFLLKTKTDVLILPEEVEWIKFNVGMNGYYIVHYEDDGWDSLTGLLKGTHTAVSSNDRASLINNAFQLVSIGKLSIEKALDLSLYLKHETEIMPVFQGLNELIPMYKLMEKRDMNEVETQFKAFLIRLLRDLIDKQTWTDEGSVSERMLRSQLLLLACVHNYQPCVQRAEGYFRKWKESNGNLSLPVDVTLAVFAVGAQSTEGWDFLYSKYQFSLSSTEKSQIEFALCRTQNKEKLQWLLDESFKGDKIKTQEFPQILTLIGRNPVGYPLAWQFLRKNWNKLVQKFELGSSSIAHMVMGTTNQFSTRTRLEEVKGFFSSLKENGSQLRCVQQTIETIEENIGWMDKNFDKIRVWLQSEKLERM
FGF22 binding = binders of recombinant human FGF22 by thermal shift; 340,000 compounds, 1.5% hits; AID 651658; activity (Tm shift, normalised), % at 9.99 µM; SYPRO orange fluorescence; percent of sucrose octasulfate shift, DMSO zero;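 active means mean Tm shift, scaled 0 neutral to 100 positive control, at about 1.3% or above, every replicate too, limit read from the data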
SIRT5 block = blocks human SIRT5 desuccinylation of peptide | inhibition, % at 15 µM | 330,000 compounds, 1.1% hits | Purified SirT5, succinyl-peptide AMC, trypsin-coupled fluorescence | AID 652115; in the data active means inhibition above about 15%
FN deposition inh = fibronectin deposition inhibition | AH1F fibroblasts, Alexa488-fibronectin deposition fluorescence, overnight | inhibition, % at 12.6 µM | 350,000 compounds, 0.086% hits | AID 743247;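 active means mean inhibition across replicates of 30% or more, regardless of how many single replicates reach that level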;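 further: positive control wells lacked labelled fibronectin entirely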
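material = AH1F fibroblast monolayer depositing Alexa488-labelled fibronectin into matrix | amount = 10000 AH1F cells/well | buffer or medium = DMEM plus 2% serum, read in PBS | incubation = 1 h cell adhesion before compound, then overnight fibronectin incubation | detection = fluorescence at 485 nm excitation, 525 nm emission | evaluation = percent inhibition as loss of matrix-bound fibronectin fluorescence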
Numbers without * were called inactive; · = no result given. Compounds with a hit are over-represented: about 2.2% of the library has one in this group of screens.

SMILES	PGC1a acetyl inh	ERAP1 inh	FGF22 binding	SIRT5 block	FN deposition inh
C=CC(=O)N1C/C(=C/c2ccccc2)C(=O)/C(=C\c2ccccc2)C1	73*	3	0	·	40*
Cc1ccc(S(=O)(=O)N[C@@H]2CC[C@@H](CC(=O)NCCN3CCCCC3)O[C@H]2CO)cc1	-8	0	0	-1	2
CC1CN(C(=O)c2cc3cc([N+](=O)[O-])ccc3s2)CC(C)O1 (stereo not given)	·	0	44*	-2	3
Cc1ccc(S(=O)(=O)Nc2ccc3c(c2)C(=O)N([C@@H](C)CO)C[C@H](C)[C@@H](CN(C)S(=O)(=O)c2ccc(Cl)cc2)OCCCC[C@@H](C)O3)cc1	-9	·	28*	·	1
Cc1ccc(SCc2nc(N)nc(Nc3ccccc3C)n2)c(C)c1	4	-2	43*	2	10
C[C@@H]1CN([C@H](C)CO)C(=O)Cc2cc(NC(=O)CCN3CCOCC3)ccc2O[C@H]1CN(C)S(C)(=O)=O	-13	2	0	0	·
C[C@@H]1CN([C@H](C)CO)C(=O)c2c(c3ccccc3n2C)-c2ccccc2CO[C@H]1CN(C)S(=O)(=O)c1ccc(C(F)(F)F)cc1	-6	2	0	25*	-13
O=C(N/N=C/c1ccc(O)c(O)c1)C1CC1	10	0	0	-2	-7
CC(=O)N(C)C[C@H]1Oc2ccc(N(C)C)cc2CC(=O)N(C)C[C@@H]1C	·	·	·	·	-6
COC(=O)CSc1nc(C)c(C)c(C)c1C(N)=O	-4	-10	43*	-6	4
C#Cc1ccc(CN2CCN(Cc3ccsc3)C(CCO)C2)cc1 (stereo not given)	·	1	·	-2	9
Cc1ccc(/C=C2\CCOC2=O)cc1	·	-1	0	-1	-1
COc1ccc2c(c1)CCC/C2=N/OC(=O)c1ccccc1OC	·	-1	44*	-5	7
CCC(C)N(C(=O)CSc1ccc(NC(C)=O)cc1)C1CCS(=O)(=O)C1 (stereo not given)	·	3	43*	-9	2
O=S(=O)(c1ccc(S(=O)(=O)N2CCOCC2)cc1)N1CCCC1	11	2	43*	6	16
CCC1=NN2C(=N)/C(=C\c3ccc(OCCOc4ccccc4)c(OC)c3)C(=O)N=C2S1	·	-1	0	-2	-7
O=C(C[C@@H]1CC[C@@H](NC(=O)Nc2ccc(C(F)(F)F)cc2)[C@H](CO)O1)NCc1ccccn1	6	-1	0	2	·
Cn1c(SCC(=O)NCC2CCCO2)nnc1-c1ccc(Cl)cc1 (stereo not given)	4	2	0	19*	0
CC(=O)c1ccc(Nc2nc(N3CCOCC3)nc(N3CCOCC3)n2)cc1	2	-1	0	0	-7
CCOCCCNC(=O)/C(C#N)=C/c1cc(C)c(O)c(C)c1	·	1	43*	23*	3
COC(=O)/C=C/c1sc2nc(C)cc(C)c2c1N=CN(C)C	4	-5	0	32*	2
CC(C)C[C@@H]1NC(=O)[C@H](Cc2ccccc2)N(C)C(=O)[C@H](C)NC(=O)c2ccccc2NC(=O)[C@H](Cc2ccc(O)cc2)N(C)C1=O	4	·	0	·	·
C[C@@H]1CN([C@H](C)CO)C(=O)c2cc(NC(=O)CCC(F)(F)F)ccc2O[C@@H](C)CCCCO[C@H]1CN(C)C(=O)CCC(F)(F)F	-31	1	0	3	-10
COc1ccccc1NC(=O)N[C@H]1CC[C@@H](CCNC(=O)c2ccc3c(c2)OCO3)O[C@@H]1CO	-5	0	0	2	7
CO[C@@H]1CN(C)C(=O)c2cc(NC(=O)c3ccccc3)ccc2OC[C@@H](C)N(CC2CC2)C[C@H]1C	0	·	·	·	-9
SMILES	PGC1a acetyl inh	ERAP1 inh	FGF22 binding	SIRT5 block	FN deposition inh
Cc1ccc(S(=O)(=O)N(C)C[C@H]2OCCCC[C@H](C)Oc3ccc(NC(=O)Cc4ccccc4)cc3C(=O)N([C@H](C)CO)C[C@@H]2C)cc1	6	0	·	11	-6
O=C(c1ccccc1)c1sc(N2CCOCC2)nc1-c1ccccc1	0	0	44*	4	-4
Cc1cc(C)nc(NS(=O)(=O)c2ccc(NC(=O)Nc3ccccc3)cc2)n1	97*	0	1	-3	2
Cc1cc(NC(=S)N(Cc2ccc(Cl)cc2)Cc2ccc(C(=O)O)cc2)ccc1Cl	13	1	44*	5	4
Cc1noc(/C=C/N(C)C)c1S(=O)(=O)N1CCCC(C(=O)N2CCCCC2)C1 (stereo not given)	·	9	0	17*	-1
C[C@@H]1CN([C@@H](C)CO)S(=O)(=O)c2ccc(/C=C/c3ccccc3)cc2O[C@H]1CN(C)C(=O)c1ccc2c(c1)OCO2	5	4	0	27*	·
CC1(C)CC(=O)C2=C(C1)Nc1ccccc1[S@]2=O	·	-3	0	16*	5
C[C@@H]1CNC(=O)c2c(C(=O)NCC(=O)OC(C)(C)C)ncn21	·	1	43*	·	8
COc1ccc(/C=C/C(=O)c2cc3c(cc2N)OCO3)cc1	·	2	43*	-1	-15
C[C@H](CO)N1C[C@H](C)[C@@H](CN(C)C(=O)Nc2ccccc2)OCCCC[C@H](C)Oc2ccc(NC(=O)c3ccccc3)cc2C1=O	-7	1	1	-4	0
COc1ccc(NC(=O)Nc2ccc3c(c2)CC(=O)N([C@H](C)CO)C[C@@H](C)[C@@H](CN(C)C(=O)Nc2ccc(OC)cc2)O3)cc1	-8	-1	0	-2	·
COc1ccc(-c2nc(C)c(C(C)=O)n2O)cc1OC	-7	·	·	·	-1
Cc1ccc(C)c(SCC(=O)OCC(=O)NCc2ccccc2)c1	-2	-1	44*	1	5
COc1ccc(/C(N)=N/OC(=O)c2ccco2)cc1	19	2	42	4	-9
COc1cc(/C=C2\C(=N)N3N=C(S(C)(=O)=O)SC3=NC2=O)cc(OC)c1OCCOc1cccc(C)c1	·	8	2.0*	2	-1
COc1ccccc1P(=O)(c1ccccc1)c1ccccc1	·	-2	0	-2	-10
CC(=O)OCC1OC(COC(C)=O)(c2ccc(C)cc2)C(OC(C)=O)C1OC(C)=O (stereo not given)	·	0	51*	-2	1
Cc1ccccc1S(=O)(=O)N(C)C[C@H]1OCc2ccccc2-c2c(n(C)c3ccccc23)C(=O)N([C@H](C)CO)C[C@@H]1C	-8	0	0	8	3
Cc1[nH]c2ccccc2c1N=Nc1ccccc1F	-18	3	44*	-3	-1
C[C@H](CO)N1C[C@H](C)[C@@H](CN(C)C(=O)Cc2ccccc2)Oc2cc(C#CC3CCCC3)ccc2S1(=O)=O	6	0	0	15*	-9
C[C@@H]1CN([C@H](C)CO)C(=O)c2cccc(NC(=O)Nc3ccc4c(c3)OCO4)c2O[C@@H]1CN(C)C(=O)NC1CCCCC1	8	-2	-2	11	·
CO[C@@H]1CN(C)C(=O)c2cc(NC(=O)C3CC3)ccc2OC[C@@H](C)N(C(=O)c2ccccn2)C[C@@H]1C	19	·	·	·	0
CC(C)CC#Cc1ccc2c(c1)O[C@@H](CN(C)C(=O)NC(C)C)[C@@H](C)CN([C@H](C)CO)S2(=O)=O	4	0	0	3	·
COCCn1c(SCC(=O)N2CCCCC2)nc2c(c1=O)SCC2	9	-1	0	2	3
COc1ccc(CN2CCN(CCC(C)C)C(CCO)C2)cc1Cn1cccn1 (stereo not given)	·	-1	42	-4	10
